Laboratory results reported in ChEMBL document CHEMBL4513216, “Probing the Open Global Health Chemical Diversity Library for Multistage-Active Starting Points for Next-Generation Antimalarials” (ACS Infect Dis, 2020).

test: Toxicity liver stage against HepG2, at 10uM; assay type: cell-based; set-up: test concentration 10 uM, cell line HepG2-A16-CD81EGFP; details: human, HepG2-A16-CD81EGFP cells; read-out: INHIBITION
Summary of the method: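 Uninfected HepG2-A16-CD81EGFP cells, 3 × 10^3 per well, 1536-well, plated on prespotted compound at 10 μM final, parasite-free screening media added to match infected plates; puromycin 10 μM positive, DMSO 0.5% negative; run in parallel with 48 h PbLuc assay at 37 °C, 5% CO2; viability by CellTiter-Glo luminescence, normalized to controls.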

Row | Compound | cytotoxicity at 10 µM [%]
1 | CC(C)(C)c1cn(C[C@H]2CC3CCN2C[C@@H]3C(=O)NC2CC2)nn1 (stereo not given in full) | 9.46
2 | CC(=O)N1N=C(c2ccccc2)OC1C(=O)N(C)CCc1ccccc1 (stereo not given) | 3.54
3 | OC[C@@H]1[C@@H](c2ccccc2)CN2CCN(c3ccccn3)C[C@H]12 | -0.53
4 | O=C1CSC(C(F)(F)F)c2c(O)nn(C3CCCCC3)c2N1 (stereo not given) | -45.7
5 | COc1ccc(F)cc1S(=O)(=O)N1CCC(Oc2ccc(Cl)cn2)CC1 | 8.05
6 | Cc1ccc(CNC(=O)C2c3c(ncn3C(C)C)CCN2S(C)(=O)=O)o1 (stereo not given) | -13.7
7 | O=C(NC1CC1)c1nc2c(o1)CN(c1ncccn1)C2 | 0.718
8 | CCOCc1cncc2c1CCN(S(=O)(=O)c1ccccc1)C2 | 14.6
9 | CN1Cc2c(C(=O)N3CCOCC3)ncn2-c2ccccc2S1(=O)=O | -1.58
10 | CN(C)C(=O)N1CC2(CCN(S(=O)(=O)C3CC3)CC2)c2ccccc21 | -110
11 | O=c1[nH]c2c(c(=O)n1C1CCCCC1)CCC2NCCc1ccccc1 (stereo not given) | -6.91
12 | Cc1cc(C(=O)NCC(C)C)nn1C | -0.971
13 | CCOC(=O)c1cc(C(C)(O)CCC=C(C)C)on1 (stereo not given) | 2.3
14 | O=C(NC1CCS(=O)(=O)C1)c1cc(Sc2ncccn2)ccn1 (stereo not given) | 12
15 | Cc1ccccc1S(=O)(=O)N(C)[C@@H]1CC[C@@H](n2ccnc2C)[C@@H]1O | -1.07
16 | Cc1csc(Nc2cc(C3CN(C(C)C)C3)nc(C)n2)n1 | -7.56
17 | O=C(NC1CCCN(c2ccccn2)C1)C1(c2ccccc2F)CC1 (stereo not given) | 7.79
18 | CS(=O)(=O)N1CCCC(Cc2cnc(Br)cn2)CC1 (stereo not given) | -2.46
19 | COCC(=O)N1CCOC(c2cccc(-c3cncnc3)n2)C1 (stereo not given) | 0.109
20 | Cc1ccccc1-c1cncc(C2CCN(CCO)CC2)n1 | -1.61
21 | CC(=O)N1CCCCC1c1nc2c(c(NC3CCCC3)n1)CN(C)CC2 (stereo not given) | -13
22 | CN(CCC(=O)N1CCCC(Cc2cccnc2)C1)Cc1cccnc1 (stereo not given) | -9.41

Row | Compound | cytotoxicity at 10 µM [%]
23 | CC(=O)N1CCCCC1c1nc(N)ncc1-c1ccccc1 (stereo not given) | -0.233
24 | COc1cc(CNC(C)c2nnc3n2CCC3)cc(OC)c1 (stereo not given) | -41.7
25 | CCOCCCNC(=O)c1cccn1Cc1cccnc1 | -43.8
26 | Cc1cc(CN(CCO)Cc2cc(Br)ccc2F)no1 | 3.46
27 | Clc1cc(Cl)cc(CN2CCC(NCc3cc[nH]n3)CC2)c1 | 11.1
28 | COCCCOc1ccc(C(=O)N(C)Cc2cccc(O)c2)cn1 | -9.63
29 | CCC(C)c1csc(NC(=O)c2sc(-c3nnc[nH]3)nc2C)n1 (stereo not given) | -35.5
30 | Cc1noc(CCCC(=O)N2CSCC2C(=O)NCC2CC2)n1 (stereo not given) | -44.9
31 | FC(F)(F)c1cc(C2CCCN(Cc3ccncc3)C2)n[nH]1 (stereo not given) | -52.8
32 | CC(C)N(C)S(=O)(=O)N(Cc1cccs1)CC1CCCO1 (stereo not given) | -53.7
33 | Cc1cc(C(=O)NC(C)CC(=O)c2ccco2)[nH]n1 (stereo not given) | -8.17
34 | COc1ccc(CNC(Cn2cncn2)c2ccccc2)cc1C (stereo not given) | -4.33
35 | CC(=O)Nc1ccc(CNCc2ccc(CS(C)(=O)=O)cc2)cc1 | 4.67
36 | Cc1nnc(NC(=O)NC2CCCc3c2cnn3CCO)s1 (stereo not given) | 6.66
37 | O=C(CCNS(=O)(=O)c1ccccc1F)NCc1ccoc1 | -16.5
38 | Cc1ncc2c(n1)CN(Cc1nc(C)c(C)o1)CC2 | -4.32
39 | O=C(CCc1ccncc1)N1CCCC(N2CCNC2=O)C1 (stereo not given) | 2.71
40 | O=C(c1ccc(-n2ccnc2)nn1)N1CCCCC1Cn1cccn1 (stereo not given) | -4.49
41 | CC(C)Cn1cnnc1C1CCCN1C(=O)c1ccc(F)cc1F (stereo not given) | -2.01
42 | NS(=O)(=O)CC1CCCN1CCOc1ccccc1F (stereo not given) | 3.98
43 | CCS(=O)(=O)NC(CCSC)C(=O)Nc1ccc(F)cc1 (stereo not given) | -6.6
44 | CCc1ccc(NC(=O)c2ncc(C(N)=O)cc2Cl)cc1F | -9.86

Row | Compound | cytotoxicity at 10 µM [%]
45 | CCOCCN1CCN(CC(O)c2ccc(F)cc2)CC1 (stereo not given) | -8.92
46 | CCc1nc(CN2CCCC2C(=O)NC2CC2)cs1 (stereo not given) | -4.63
47 | N#Cc1ccc(CN(CCF)Cc2cccc(F)c2)cc1 | -4.11
48 | COc1ccc(CN(C)CC(=O)c2ccc3[nH]c(=O)[nH]c3c2)cc1F | 8.51
49 | CCN(C(=O)C1Cc2cc(Cl)ccc2O1)C1CC1 (stereo not given) | 10.1
50 | CCn1c(CN(C)Cc2cnc(C)s2)nc2c(F)cccc21 | -42
51 | CCCc1nc(C(C)(C)NC(=O)c2ccnn2C)no1 | -10.5
52 | COc1ccccc1C(C)NC(=O)NCCC(=O)NC1CCCCC1 (stereo not given) | 0.0119
53 | N#Cc1cc(F)c(NCCc2ccc(S(N)(=O)=O)cc2)c(F)c1 | -53.9
54 | COc1cccc(CNC(CN2CCN(C)CC2)c2ccccc2)c1 (stereo not given) | 12.5
55 | O=C(c1cscn1)N1CCc2ncc(Cn3cncn3)n2CC1 | -68.9
56 | O=C(c1ccnnc1)N1CCc2ncnc(C3CCOC3)c2CC1 (stereo not given) | -77.5
57 | Cc1cccc(COC[C@]23COC[C@H]2CN(c2ncccn2)C3)n1 | -76.2
58 | CC(=O)N1CCn2cc(CNC(=O)c3cccn3C)nc2C1 | 1.88
59 | CN(Cc1ccccn1)C1COC2(CCN(Cc3cccnc3)CC2)C1 (stereo not given) | -1.42
60 | Cc1ccc(CN2CCCn3c(nc(Cn4cncn4)cc3=O)C2)s1 | -1.6
61 | CN(C)CC(=O)Nc1ccc(C(=O)N(C)CCc2cn[nH]c2)cc1 | 2.2
62 | Nc1cc(C(=O)N2CCC(Oc3cccc(C(F)(F)F)c3)CC2)ccn1 | -7.03
63 | Cc1ccc(OCC(=O)N2CCOCC(O)(CN3CCCC3)C2)cc1C (stereo not given) | -4.05
64 | CCn1ccnc1CN(C)Cc1nc(Cc2cccc(F)c2)no1 | -4.44
65 | Cc1nc(CN2C[C@@H](NS(=O)(=O)N(C)C)[C@H](C(C)C)C2)cs1 | -6.04
66 | COCC(=O)NCC1CCCN(Cc2cc3ccccc3[nH]2)C1 (stereo not given) | 7.32

Row | Compound | cytotoxicity at 10 µM [%]
67 | Cc1cc(C)nc(CCNc2nccc(CCC(F)(F)F)n2)n1 | -114
68 | Cc1ccc(CN2CCOCS2(=O)=O)cc1F | 9.52
69 | CC(C)N1CCN(C(=O)c2csc3nc(-c4ccc(Cl)cc4)cn23)CC1 | 1.98
70 | CC(C)(C)CN1CCC(c2nnc(Cn3ccnc3)n2C2CC2)CC1 | -5.02
71 | Cc1cnc2c(C(=O)N3CCCC(OCc4ccccn4)C3)cnn2c1 (stereo not given) | -5.2
72 | CC(Cn1ccnc1)NC1CCN(Cc2cccc(O)c2)CC1 (stereo not given) | -4.21
73 | CC(C)n1cnnc1CN(C)C(=O)c1cnn2ccccc12 | 1.31
74 | CCN(CC)C(=O)c1c(Cl)cnn1CC | -12.3
75 | CS(=O)(=O)N1CCC(C(=O)NC(Cc2ccsc2)c2nccs2)CC1 (stereo not given) | 4.04
76 | Cc1ccccc1-c1cncc(C2CCN(C)CC2)n1 | -6.13
77 | Cc1cc(C)c(CNC(=O)NCc2ccncc2)c(=O)[nH]1 | -5.59
78 | CCc1ccc(C(=O)N2CCN(CC(O)c3ccccc3)CC2)o1 (stereo not given) | -2.54
79 | OC(COCc1ccccc1)CN1CCC(c2ccn[nH]2)CC1 (stereo not given) | -13.6
80 | OC(COc1ccc(F)cc1)CN1CCC(c2ccn[nH]2)CC1 (stereo not given) | 0.923
81 | CCn1ncc2c1CCCC2NCc1cc(OC)cc(OC)c1 (stereo not given) | 3.24
82 | Cc1cc(C(=O)NS(C)(=O)=O)c(C)n1-c1ccccc1 | -8.81
83 | COc1cccc(CNC(=O)CN2CCCC(Cn3cncn3)C2)c1 (stereo not given) | -18.2
84 | Cc1ccc(NC2CCN(C(=O)c3ccc(Cl)cc3F)CC2)nn1 | -17.7
85 | Cc1oc(C(=O)O)cc1S(=O)(=O)Nc1cc(Cl)ccc1F | -12
86 | CCc1nc(CN2CCCN(C(=O)c3cnc[nH]3)CC2)cs1 | -9.39
87 | Cc1cc(C)n(CC2CCCN2C(=O)c2cccc3[nH]ncc23)n1 (stereo not given) | -5.55
88 | CN(C(=O)NCCCN1CCCC1)C1CCN(c2ccccc2)C1=O (stereo not given) | 0.864

Row | Compound | cytotoxicity at 10 µM [%]
89 | CCc1cc(C(=O)N2CCC(Nc3ccc(C)nn3)CC2)sc1C | -1.03
90 | CC1(C)CN(C(=O)NCCc2ccn(-c3ccccc3)n2)CCO1 | 2.21
91 | Cc1ccc(CN(Cc2[nH]cnc2C)C2CC(C)(C)NC(C)(C)C2)o1 | -3.3
92 | CC(C)NC(=O)C1CN(Cc2ccsc2)Cc2ccnn2C1 (stereo not given) | -5.03
93 | NC(=O)N1CC[C@H](O)[C@@H]1Cc1cccnc1 | 1.72
94 | O=C(O)c1cc2c(nc1-c1cncnc1)CCN(C1CCOC1)CC2 (stereo not given) | -1.61
95 | c1ccc(CN2C[C@@H]3OCCN(c4ncccn4)[C@@H]3C2)nc1 | 3.86
96 | CN(C)Cc1cc(C2CCCCN2S(=O)(=O)c2cccc(Cl)c2)nn1C (stereo not given) | -8.63
97 | c1cnc(N2CCO[C@H]3CN(Cc4c[nH]cn4)C[C@H]32)cn1 | 9.49
98 | CCN(CC)Cc1cn2c(n1)CN(C(=O)c1cc(C)on1)CC2 | 6.17
99 | O=C(C1CN(c2ncc(F)cn2)CC12CCOCC2)N1CC=CC1 (stereo not given) | 9.49
100 | c1cc(CN2CCO[C@H]3[C@H](OCCN4CCCC4)CC[C@@H]32)ccn1 | -1.95
101 | Cn1ccnc1CN1C[C@H](N2CCOCC2)[C@@H]2OCCC[C@@H]21 | 7.19
102 | O=C(c1cc[nH]n1)N1CCC(F)(F)C2(CCN(c3ccccn3)C2)C1 (stereo not given) | 2.38
103 | CN(Cc1ccco1)[C@@H]1CN(CC2CCOCC2)C[C@@H]2CCCO[C@@H]21 | -71.1
104 | O=C1CO[C@@H]2CN(Cc3cccs3)C[C@H]2N1Cc1cccnc1 | -77.6
105 | Cn1ccnc1CN1CCCC2(CCN(CC3CCCO3)CC2)C1 (stereo not given) | -76.7
106 | CCS(=O)(=O)N1CCN(Cc2cccnc2)c2nc(C)ccc2C1 | -70.3
107 | COCCCNC(=O)c1cc(-c2cnc(N3CCOCC3)nc2)cn1C | -69.8
108 | CN(Cc1cccs1)C1CCC[C@@H]2CN(C(=O)c3cnccn3)C[C@H]12 (stereo not given in full) | 16.7
109 | CCN(C)c1ncnc2c1CCN(Cc1ccncc1)CC2 | -10.7
110 | O=C(Cc1cnccn1)N1C[C@@H]2CC[C@H]1CN(Cc1cscn1)C2 | 1.88
